Assay results taken from ChEMBL document CHEMBL1649117, “GRL-02031, a novel nonpeptidic protease inhibitor (PI) containing a stereochemically defined fused cyclopentanyltetrahydrofuran potent against multi-PI-resistant human immunodeficiency virus type 1 in vitro” (Antimicrob Agents Chemother, 2009).

Key:
[1] = tested on: Human immunodeficiency virus 1; assay: Ratio of EC50 for HIV1 NL4-3 harboring I47V mutation in protease encoding region infected in human […] cells to EC50 for HIV1 NL4-3 infected in human MT4 cells; assay type: functional
[2] = tested on: Human immunodeficiency virus 1; assay: Ratio of EC50 for HIV1 NL4-3 harboring I85V mutation in protease encoding region infected in human […] cells to EC50 for HIV1 NL4-3 infected in human MT4 cells; assay type: functional
[3] = tested on: Human immunodeficiency virus 1; assay: Ratio of EC50 for nelfinavir to compound against HIV1 NL4-3 harboring D30N mutation in protease encoding region infected in human […] cells; assay type: functional
[4] = tested on: Human immunodeficiency virus 1; assay: Ratio of EC50 for ritonavir to compound against HIV1 NL4-3 harboring V82I mutation in protease encoding region infected in human […] cells; assay type: functional
[5] = tested on: Human immunodeficiency virus 1; assay: Ratio of EC50 for HIV1 NL4-3 harboring D30N mutation in protease encoding region infected in human […] cells to EC50 for HIV1 NL4-3 infected in human MT4 cells; assay type: functional
[6] = tested on: Human immunodeficiency virus 1; assay: Antiviral activity against HIV1 JRFL infected in human PHA-PBM cells after 7 days by MTT assay; assay type: functional, organism-based; conditions: Human immunodeficiency virus 1, JRFL, PBMC, 168 h
[7] = tested on: Human immunodeficiency virus 1; assay: Antiviral activity against HIV1 NL4-3 harboring V82I mutation in protease encoding region infected in human […] cells assessed as inhibition of p24 Gag protein production by ELISA; assay type: functional, organism-based; conditions: Human immunodeficiency virus 1, NL4-3
Outline: (§1)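 Protease PCR fragments (ApaI/SmaI) were cloned into pHIV-1NLSma, and virions were harvested from transfected 293T cells over 48 h. MT-4 target cells (10^5/ml) were infected with 100 TCID50s, with or without drug, at 37°C. Day-7 supernatant p24 Gag was read by chemiluminescent enzyme immunoassay.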

[8] = tested on: Human immunodeficiency virus 1; assay: Antiviral activity against HIV1 NL4-3 harboring G48V mutation in protease encoding region infected in human […] cells assessed as inhibition of p24 Gag protein production by ELISA; assay type: functional, organism-based; conditions: Human immunodeficiency virus 1, NL4-3; outline: as §1
[9] = tested on: Human immunodeficiency virus 1; assay: Ratio of EC50 for HIV1 NL4-3 harboring M46I/I47V mutation in protease encoding region infected in human […] cells to EC50 for HIV1 NL4-3 infected in human MT4 cells; assay type: functional
[10] = tested on: Human immunodeficiency virus 1; assay: Antiviral activity against HIV1 Ba-L infected in human PHA-PBM cells after 7 days by MTT assay; assay type: functional, organism-based; conditions: Human immunodeficiency virus 1, Ba-L, PBMC, 168 h
[11] = tested on: Human immunodeficiency virus 1; assay: Ratio of EC50 for amprenavir to compound against HIV1 NL4-3 harboring I47V mutation in protease encoding region infected in human […] cells; assay type: functional
[12] = tested on: Human immunodeficiency virus 1; assay: Ratio of EC50 for HIV1 NL4-3 harboring L90M mutation in protease encoding region infected in human […] cells to EC50 for HIV1 NL4-3 infected in human MT4 cells; assay type: functional
[13] = tested on: Human immunodeficiency virus 1; assay: Antiviral activity against HIV1 NL4-3 harboring M46I mutation in protease encoding region infected in human […] cells assessed as inhibition of p24 Gag protein production by ELISA; assay type: functional, organism-based; conditions: Human immunodeficiency virus 1, NL4-3; outline: as §1
[14] = tested on: Human immunodeficiency virus 2; assay: Antiviral activity against HIV2 ROD infected in human MT2 cells after 7 days by MTT assay; assay type: functional, organism-based; conditions: Human immunodeficiency virus 2, ISOLATE ROD, MT2, 168 h
[15] = tested on: Human immunodeficiency virus 1; assay: Ratio of EC50 for ritonavir to compound against HIV1 NL4-3 harboring L10F/I47V/V82I/I85V mutation in protease encoding region infected in human […] cells; assay type: functional
[16] = tested on: Human immunodeficiency virus 1; assay: Antiviral activity against HIV1 subtype E 92TH019 infected in human PHA-PBM cells after 7 days by MTT assay; assay type: functional, organism-based; conditions: Human immunodeficiency virus 1, subtype E 92TH019, PBMC, 168 h
[17] = tested on: Human immunodeficiency virus 1; assay: Ratio of EC50 for HIV1 NL4-3 harboring L33F mutation in protease encoding region infected in human […] cells to EC50 for HIV1 NL4-3 infected in human MT4 cells; assay type: functional
[18] = tested on: Human immunodeficiency virus 1; assay: Ratio of EC50 for amprenavir to compound against HIV1 NL4-3 harboring I50V mutation in protease encoding region infected in human […] cells; assay type: functional
[19] = tested on: Human immunodeficiency virus 1; assay: Antiviral activity against HIV1 NL4-3 harboring L90M mutation in protease encoding region infected in human […] cells assessed as inhibition of p24 Gag protein production by ELISA; assay type: functional, organism-based; conditions: Human immunodeficiency virus 1, NL4-3; outline: as §1
[20] = tested on: Human immunodeficiency virus 1; assay: Antiviral activity against HIV1 NL4-3 harboring L33F mutation in protease encoding region infected in human […] cells assessed as inhibition of p24 Gag protein production by ELISA; assay type: functional, organism-based; conditions: Human immunodeficiency virus 1, NL4-3; outline: as §1
[21] = tested on: Human immunodeficiency virus 1; assay: Ratio of EC50 for amprenavir to compound against HIV1 NL4-3 harboring L10F/M46I/I47V/V82I/I85V mutation in protease encoding region infected in human […] cells; assay type: functional
[22] = tested on: Human immunodeficiency virus 1; assay: Antiviral activity against HIV1 NL4-3 harboring L10F mutation in protease encoding region infected in human […] cells assessed as inhibition of p24 Gag protein production by ELISA; assay type: functional, organism-based; conditions: Human immunodeficiency virus 1, NL4-3; outline: as §1
[23] = tested on: Human immunodeficiency virus 1; assay: Antiviral activity against HIV1 NL4-3 harboring M46I/I47V mutation in protease encoding region infected in human […] cells assessed as inhibition of p24 Gag protein production by ELISA; assay type: functional, organism-based; conditions: Human immunodeficiency virus 1, NL4-3; outline: as §1
[24] = tested on: Human immunodeficiency virus 1; assay: Ratio of EC50 for HIV1 NL4-3 harboring L10F/I47V/V82I/I85V mutation in protease encoding region infected in human […] cells to EC50 for HIV1 NL4-3 infected in human MT4 cells; assay type: functional
[25] = tested on: Human immunodeficiency virus 1; assay: Antiviral activity against HIV1 NL4-3 harboring Q58E mutation in protease encoding region infected in human […] cells assessed as inhibition of p24 Gag protein production by ELISA; assay type: functional, organism-based; conditions: Human immunodeficiency virus 1, NL4-3; outline: as §1
[26] = tested on: Human immunodeficiency virus 1; assay: Ratio of EC50 for amprenavir to compound against HIV1 NL4-3 harboring M46I/I47V mutation in protease encoding region infected in human […] cells; assay type: functional
[27] = tested on: Human immunodeficiency virus 1; assay: Antiviral activity against HIV1 subtype A 92UG037 infected in human PHA-PBM cells after 7 days by MTT assay; assay type: functional, organism-based; conditions: Human immunodeficiency virus 1, subtype A 92UG037, PBMC, 168 h
[28] = tested on: Human immunodeficiency virus 1; assay: Antiviral activity against HIV1 NL4-3 harboring I84V mutation in protease encoding region infected in human […] cells assessed as inhibition of p24 Gag protein production by ELISA; assay type: functional, organism-based; conditions: Human immunodeficiency virus 1, NL4-3; outline: as §1
[29] = tested on: Human immunodeficiency virus 1; assay: Ratio of EC50 for HIV1 NL4-3 harboring I84V mutation in protease encoding region infected in human […] cells to EC50 for HIV1 NL4-3 infected in human MT4 cells; assay type: functional
[30] = tested on: Human immunodeficiency virus 1; assay: Ratio of EC50 for ritonavir to compound against HIV1 NL4-3 harboring L33F mutation in protease encoding region infected in human […] cells; assay type: functional
[31] = tested on: Human immunodeficiency virus 1; assay: Ratio of EC50 for HIV1 NL4-3 harboring V82I mutation in protease encoding region infected in human […] cells to EC50 for HIV1 NL4-3 infected in human MT4 cells; assay type: functional
[32] = tested on: Human immunodeficiency virus 1; assay: Antiviral activity against HIV1 subtype C 97ZA003 infected in human PHA-PBM cells after 7 days by MTT assay; assay type: functional, organism-based; conditions: Human immunodeficiency virus 1, subtype C 97ZA003, PBMC, 168 h
[33] = tested on: Human immunodeficiency virus 1; assay: Ratio of EC50 for HIV1 NL4-3 harboring I84V/I85V mutation in protease encoding region infected in human […] cells to EC50 for HIV1 NL4-3 infected in human MT4 cells; assay type: functional

SMILES: COc1ccc(S(=O)(=O)N(C[C@@H]2CCC(=O)N2)C[C@@H](O)[C@H](Cc2ccccc2)NC(=O)O[C@@H]2C[C@@H]3CCO[C@@H]3C2)cc1
- Ratio EC50 [1]: 1.6
- Ratio EC50 [2]: 1
- Ratio EC50 [3]: 5.6
- Ratio EC50 [4]: 1.5
- Ratio EC50 [5]: 0.9
- EC50 [6]: 15 nM
- EC50 [7]: 35 nM
- EC50 [8]: 40 nM
- Ratio EC50 [9]: 3.2
- EC50 [10]: 15 nM
- Ratio EC50 [11]: 1.2
- Ratio EC50 [12]: 1.4
- EC50 [13]: 28 nM
- EC50 [14]: 600 nM
- Ratio EC50 [15]: 1.9
- EC50 [16]: 15 nM
- Ratio EC50 [17]: 1.2
- Ratio EC50 [18]: 1.2
- EC50 [19]: 32 nM
- EC50 [20]: 28 nM
- Ratio EC50 [21]: 10
- EC50 [22]: 37 nM
- EC50 [23]: 73 nM
- Ratio EC50 [24]: 18.7
- EC50 [25]: 33 nM
- Ratio EC50 [26]: 1.3
- EC50 [27]: 15 nM
- EC50 [28]: 30 nM
- Ratio EC50 [29]: 1.3
- Ratio EC50 [30]: 1
- Ratio EC50 [31]: 1.5
- EC50 [32]: 15 nM
- Ratio EC50 [33]: 4.2
